Measurements published in publication PMC5835461 (Journal of Diabetes Investigation, 2017).

Legend:
[1] = Pharmacokinetics: free serum IAsp concentration; assay type: in vivo, human (Japanese patients with type 1 diabetes); details: Japanese T1D patients; 0.2 U/kg single s.c. dose; least squares mean
How it was run: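 Randomized, double-blind crossover with 3–12 days between dosing visits. After an overnight fast, patients received 0.2 U/kg subcutaneously into the lower abdominal wall. A euglycemic clamp held BG at 5.5 mmol/L, with sampling from 10 min pre-dose to 12 h post-dose. Free serum IAsp (PEG-precipitated) was measured by validated ELISA (LLOQ 10 pmol/L). Times were taken from raw individual profiles and analysed by linear mixed model.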

[2] = system: Japanese patients with type 1 diabetes; test: Safety assessments; assay type: in vivo, human; details: Japanese T1D patients; 0.2 U/kg single s.c. dose
How it was run: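 Monitored through screening, two single 0.2 U/kg subcutaneous dosing visits and follow-up 7–21 days after second dose. Covered adverse events, injection site reactions, hypoglycemia, safety laboratory parameters, vital signs, physical examination and ECG. Hypoglycemia counted as confirmed if severe (third-party assistance) or plasma glucose <3.1 mmol/L. Summary statistics covered all patients receiving at least one dose.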

With insulin aspart [IAsp] the “t Early 50% Cmax” value [1] was 29.3 min, the t max [1] was 68.7 min and the “Confirmed hypoglycemic episodes or injection site reactions” value [2] was “No confirmed hypoglycemic episodes or injection site reactions”. For the same substance, the Serious adverse events [2] was “no serious adverse events” and the Tolerability [2] was “well tolerated”.
